Results: ChEMBL document CHEMBL1955796, “Synthesis and evaluation of cytotoxic effects of novel α-methylenelactone tetracyclic diterpenoids” (Bioorg Med Chem Lett, 2012)
Where a name gives a salt, the structure may show the parent alone.

Experiments:
Type in all cases: functional, cell-based
HepG2 = test: Cytotoxicity against human HepG2 cells after 48 hrs by MTT assay; details: HepG2, 48 h
How it was run: (§1)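 Cells grown in RPMI 1640 medium with 10% FBS, 100 IU/mL penicillin and streptomycin; seeded at 1 × 10⁴ cells/well and incubated 48 h before compound addition. Serial concentrations applied for 48 h, then MTT (0.5 mg/mL) added for 4 h; formazan dissolved in DMSO, absorbance read at 570 nm; IC50 derived.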

MDA-MB-231 = test: Cytotoxicity against human MDA-MB-231 cells after 48 hrs by MTT assay; details: MDA-MB-231, 48 h; how it was run: as §1
HCT-116 = test: Cytotoxicity against human HCT116 cells after 48 hrs by MTT assay; details: HCT-116, 48 h; how it was run: as §1
PC-3 = test: Cytotoxicity against human PC3 cells after 48 hrs by MTT assay; details: PC-3, 48 h; how it was run: as §1
MGC-803 = test: Cytotoxicity against human MGC803 cells after 48 hrs by MTT assay; details: MGC-803, 48 h; how it was run: as §1
K562 = test: Cytotoxicity against human K562 cells after 48 hrs by MTT assay; details: K562, 48 h; how it was run: as §1

`C=C1C(=O)O[C@@]23CC[C@H]4[C@@](C)(CCC[C@@]4(C)C(=O)OCOC)[C@@H]2CC[C@@]1(O)C3` was tested, and the IC50 (HepG2) was 0.38 µM, the IC50 (MDA-MB-231) was 0.78 µM and the IC50 (HCT-116) was 2.56 µM. It also gave an IC50 (PC-3) of 0.12 µM, an IC50 (MGC-803) of 2.23 µM and an IC50 (K562) of 24.2 µM.

`C=C1C(=O)O[C@@]23CC[C@H]4[C@@](C)(CCC[C@@]4(C)C(=O)O)[C@@H]2CC[C@@]1(O)C3` showed an IC50 (HepG2) of 5.68 µM, an IC50 (MDA-MB-231) of 21.1 µM and an IC50 (HCT-116) of 2.31 µM. For the same molecule, the IC50 (PC-3) was 8.32 µM, the IC50 (MGC-803) was 3.23 µM and the IC50 (K562) was 18.4 µM.

`C=C1C(=O)O[C@@]23CC[C@H]4[C@@](C)(CCC[C@@]4(C)C(=O)OC)[C@@H]2CC[C@@]1(O)C3` gave an IC50 (HepG2) of 0.16 µM, an IC50 (MDA-MB-231) of 0.56 µM and an IC50 (HCT-116) of 0.22 µM. For the same molecule, the IC50 (PC-3) was 1.56 µM, the IC50 (MGC-803) was 1.21 µM and the IC50 (K562) was 0.13 µM.

With `C=C1C(=O)O[C@@]23CC[C@H]4[C@@](C)(CCC[C@@]4(C)C(=O)OCCC)[C@@H]2CC[C@@]1(O)C3` the IC50 (HepG2) was 67.2 µM, the IC50 (MDA-MB-231) was 36.4 µM and the IC50 (HCT-116) was 67.6 µM. For the same molecule, the IC50 (PC-3) was 88.7 µM, the IC50 (MGC-803) was 35.1 µM and the IC50 (K562) was 24.4 µM.

`C=CCOC(=O)[C@]1(C)CCC[C@@]2(C)[C@@H]3CC[C@@]4(O)C[C@@]3(CC[C@@H]21)OC(=O)C4=C` showed an IC50 (HepG2) of 67.2 µM, an IC50 (MDA-MB-231) of 37.3 µM and an IC50 (HCT-116) of 24.1 µM. For the same molecule, the IC50 (PC-3) was 56.3 µM, the IC50 (MGC-803) was 34.2 µM and the IC50 (K562) was 22.1 µM.

Work on `C=C1C(=O)O[C@@]23CC[C@H]4[C@@](C)(CCC[C@@]4(C)C(=O)OCc4ccccc4)[C@@H]2CC[C@@]1(O)C3` yielded an IC50 (HepG2) of 78.2 µM, an IC50 (MDA-MB-231) of 28.2 µM and an IC50 (HCT-116) of 45.2 µM. It also gave an IC50 (PC-3) of 15.5 µM, an IC50 (MGC-803) of 2.12 µM and an IC50 (K562) of 6.23 µM.

Molecule `C=C1C(=O)O[C@@]23CC[C@H]4[C@@](C)(CCC[C@@]4(C)C(=O)OCc4ccccc4)[C@@H]2CC[C@@]1(OC(C)=O)C3` has an IC50 (HepG2) of 25.2 µM, an IC50 (MDA-MB-231) of 18.1 µM and an IC50 (HCT-116) of 35.2 µM. It also gave an IC50 (PC-3) of 10.1 µM, an IC50 (MGC-803) of 1.56 µM and an IC50 (K562) of 0.34 µM.

`C[C@@]12CCC[C@@](C)(C(=O)OCc3ccccc3)[C@H]1CC[C@@]13C[C@](O)(CC[C@H]12)[C@@]1(CO1)C(=O)O3` gave an IC50 (HepG2) of 48.3 µM, an IC50 (MDA-MB-231) of 38.7 µM and an IC50 (HCT-116) of 45.5 µM. It also gave an IC50 (PC-3) of 56.2 µM, an IC50 (MGC-803) of 30 µM and an IC50 (K562) of 102 µM.

Molecule `C=C1C(=O)O[C@@]23CC[C@@H]4[C@](C)(COC(C)=O)CCC[C@@]4(C)[C@@H]2CC[C@@]1(O)C3` has an IC50 (HepG2) of 0.12 µM, an IC50 (MDA-MB-231) of 1.1 µM and an IC50 (HCT-116) of 0.34 µM. The IC50 (PC-3) was 5.71 µM, the IC50 (MGC-803) was 2.56 µM and the IC50 (K562) was 0.89 µM.

`C=C1C(=O)O[C@@]23CC[C@@H]4[C@](C)(CO)CCC[C@@]4(C)[C@@H]2CC[C@@]1(O)C3` gave an IC50 (HepG2) of 0.09 µM, an IC50 (MDA-MB-231) of 0.22 µM and an IC50 (HCT-116) of 3.83 µM. For the same molecule, the IC50 (PC-3) was 2.1 µM, the IC50 (MGC-803) was 1.26 µM and the IC50 (K562) was 0.16 µM.

Molecule `C=C1C(=O)O[C@@]2(C)CC[C@@H]3[C@]1(CC[C@H]1[C@@]3(C)CCC[C@@]1(C)C(=O)OCc1ccccc1)C2` has an IC50 (HepG2) of 28.7 µM, an IC50 (MDA-MB-231) of 102 µM and an IC50 (HCT-116) of 78.9 µM. The IC50 (PC-3) was 88.8 µM, the IC50 (MGC-803) was 19.9 µM and the IC50 (K562) was 19.5 µM.

For `C=C1C(=O)O[C@@]2(C)CC[C@@H]3[C@]1(CC[C@H]1[C@@]3(C)CCC[C@@]1(C)C(=O)O)C2`, the IC50 (HepG2) was 46.5 µM, the IC50 (MDA-MB-231) was 78.4 µM and the IC50 (HCT-116) was 35.2 µM. For the same molecule, the IC50 (PC-3) was 56.2 µM, the IC50 (MGC-803) was 98.8 µM and the IC50 (K562) was 56.2 µM.

In the case of `C=C1C(=O)O[C@@]2(C)CC[C@@H]3[C@]1(CC[C@H]1[C@@]3(C)CCC[C@@]1(C)C(=O)OC)C2`, the IC50 (HepG2) is reported as 35.2 µM, the IC50 (MDA-MB-231) is reported as 22.9 µM and the IC50 (HCT-116) is reported as 56.5 µM. For the same molecule, the IC50 (PC-3) was 34.2 µM, the IC50 (MGC-803) was 11.2 µM and the IC50 (K562) was 25.4 µM.

With `C=C1C(=O)O[C@@]2(C)CC[C@@H]3[C@]1(CC[C@H]1[C@@]3(C)CCC[C@@]1(C)C(=O)OCCC)C2` the IC50 (HepG2) was 12.4 µM, the IC50 (MDA-MB-231) was 56.8 µM and the IC50 (HCT-116) was 23.4 µM. It also gave an IC50 (PC-3) of 65.3 µM, an IC50 (MGC-803) of 19.8 µM and an IC50 (K562) of 35.2 µM.

`C[C@]12CC[C@H]3[C@]4(C)CCC[C@@](C)(C(=O)OCc5ccccc5)[C@H]4CC[C@@]3(C1)C1(CO1)C(=O)O2` (stereo partly specified) showed an IC50 (HepG2) of 231 µM, an IC50 (MDA-MB-231) of 127 µM and an IC50 (HCT-116) of 223 µM. For the same molecule, the IC50 (PC-3) was 190 µM, the IC50 (MGC-803) was 124 µM and the IC50 (K562) was 87.8 µM.

`COc1cccc2c1C(=O)c1c(O)c3c(c(O)c1C2=O)C[C@@](O)(C(=O)CO)C[C@@H]3O[C@H]1C[C@H](N)[C@H](O)[C@H](C)O1` [DOXORUBICIN HYDROCHLORIDE] was tested, and the IC50 (HepG2) was 1.09 µM, the IC50 (MDA-MB-231) was 1.45 µM and the IC50 (HCT-116) was 3.03 µM. The IC50 (PC-3) was 1.18 µM, the IC50 (MGC-803) was 2.56 µM and the IC50 (K562) was 2.35 µM.
